Reference: PMC2585982 (Toxicology and applied pharmacology, 2008)

Assays:
P450 2B10 = test: Western blot of liver microsomes, P450 2B10 protein expression; conditions: C57BL/6 mice, 100 mg/kg p.o. 3 days
P450 3A11 [1] = test: Western blot of liver microsomes, P450 3A11 protein expression; conditions: C57BL/6 mice, 100 mg/kg p.o. 3 days
P450 1A1/1A2 = test: Western blot of liver microsomes, P450 1A1/1A2 protein expression; conditions: C57BL/6 mice, 100 mg/kg p.o. 3 days
rat PXR = conditions: read-out: EC50, activation of rat PXR; ref Yang and Yan, 2007; cited from earlier work
human PXR = conditions: read-out: EC50, activation of human PXR; ref Yang and Yan, 2007; cited from earlier work
P450 3A11 [2] = test: Liver microsomal P450 3A activity; assay type: in vivo, mice; conditions: C57BL/6 mice, 100 mg/kg p.o. 3 days, vs corn oil
GST (DCNB, GST μ) = test: Liver cytosolic GST activity, DCNB as substrate, after oral dosing of mice; assay type: in vivo; conditions: C57BL/6 mice, 100 mg/kg p.o. 3 days, vs corn oil
P450s 2B9/10 = test: Liver microsomal P450 2B activity; assay type: in vivo, mice; conditions: mouse, in vivo, po, 100 mg/kg
NQO = test: Liver cytosolic NQO activity; assay type: in vivo, mice; conditions: C57BL/6 mice, 100 mg/kg p.o. 3 days, vs corn oil
full-length mCAR = full-length mCAR (Mus musculus, UniProt O35627); test: CAR transfection assay, full-length mCAR reporter in HepG2 cells; assay type: cell-based, murine; conditions: 4 μM androstanol
full-length mCAR, sequence (O35627 whole entry): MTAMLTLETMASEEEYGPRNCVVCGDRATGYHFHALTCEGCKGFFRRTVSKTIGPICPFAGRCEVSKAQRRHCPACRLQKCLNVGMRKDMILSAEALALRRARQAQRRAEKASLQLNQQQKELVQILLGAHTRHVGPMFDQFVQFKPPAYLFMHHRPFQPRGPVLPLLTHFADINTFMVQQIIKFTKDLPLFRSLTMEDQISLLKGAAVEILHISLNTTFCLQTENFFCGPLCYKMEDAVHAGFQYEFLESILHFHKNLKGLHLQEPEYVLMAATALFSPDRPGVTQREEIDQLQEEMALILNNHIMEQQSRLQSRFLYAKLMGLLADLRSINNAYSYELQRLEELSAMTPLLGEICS
Procedure, shortened: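 HepG2 cells in DMEM with 10% FBS were plated at 10^5 per well in charcoal-stripped serum. They were co-transfected with pCMX-mCAR or empty pCMX, a […] (LXRE)3 firefly luciferase reporter and a pRL-tk renilla control. At 70–80% confluence, cells got 4 μM androstanol, 0.1% DMSO or 4 μM […] plus 250 nM reference agonist or 0.1–100 μM test compound. After 24 h, firefly/renilla ratio was read; mean ± SD, ≥3 experiments.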

Row | P450 2B10 protein expression (western blot densitometry) (P450 2B10) | P450 3A11 protein expression (western blot densitometry) (P450 3A11 [1]) | P450 1A1/1A2 protein expression (western blot densitometry) (P450 1A1/1A2) | SMILES | Increase in P450 3A activity (testosterone), liver microsomes (P450 3A11 [2]) | GST activity using DCNB as a substrate, liver cytosol (GST (DCNB, GST μ)) | Increase in NQO activity, liver cytosol (NQO) | also measured
1 | did not have any apparent effect | did not have any apparent effect | did not have any apparent effect | CC(C)=CCC/C(C)=C/COc1ccc2ccc(=O)oc2c1 [auraptene] |  |  |  | 
2 |  |  |  | COc1c2occc2cc2ccc(=O)oc12 [8-methoxypsoralen] |  |  |  | EC50 (rat PXR): 14 µM; EC50 (human PXR): 14 µM
3 | increased | increased | increased | CC(C)=CCC/C(C)=C/COc1c2ccoc2cc2oc(=O)ccc12 [bergamottin] | 3–4 fold |  | 2–3 fold | Increase in P450 2B activity (pentoxyresorufin), liver microsomes (P450s 2B9/10): ~ 5 fold
4 |  |  |  | C[C@@]12CCC[C@H]1[C@@H]1CC[C@H]3C[C@@H](O)CC[C@]3(C)[C@H]1CC2 [androstanol] |  |  |  | Constitutive CAR transactivation (full-length mCAR): blocked
5 | did not have any apparent effect | did not have any apparent effect | did not have any apparent effect | O=c1ccc2ccccc2o1 [coumarin, 1,2-benzopyrone] |  | highest increase | 2–3 fold | 

Row | SMILES | P450 2B10 protein expression (western blot densitometry) (P450 2B10) | P450 3A11 protein expression (western blot densitometry) (P450 3A11 [1]) | P450 1A1/1A2 protein expression (western blot densitometry) (P450 1A1/1A2) | Increase in P450 3A activity (testosterone), liver microsomes (P450 3A11 [2]) | GST activity using DCNB as a substrate, liver cytosol (GST (DCNB, GST μ)) | Increase in NQO activity, liver cytosol (NQO) | also measured
6 | O=c1ccc2ccc3occc3c2o1 [angelicin] |  |  | increased | not statistically significant | highest increase |  | 
